Measurements as given in ChEMBL document CHEMBL1158182, “Antifungal activity of chalcones: a mechanistic study using various yeast strains” (Eur J Med Chem, 2008).
In brackets after ≈: the same amount, converted by molar mass.

Legend:
Format in all cases: functional
Saccharomyces cerevisiae [1] = assay: Antifungal activity against haploid Saccharomyces cerevisiae 1S by agar dilution method
Procedure, shortened: (§1)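 S. cerevisiae and K. lactis strains were tested by agar dilution on rich YPD agar at 30 °C. Compound stocks in 96% EtOH were added to the medium to give […]. Cells were suspended in water, serially diluted to 10^9–10^3 cells/ml, and plated with a metal replicator. MIC was read from growth.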

Saccharomyces cerevisiae [2] = assay: Antifungal activity against diploid Saccharomyces cerevisiae PV-2 by agar dilution method
Procedure, shortened: (§2)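 MICs by agar dilution on rich YPD medium. Compounds were added from 96% EtOH stocks to give final agar concentrations of 20 to 50 (units as printed in the source). Cells were suspended in water, serially diluted to 10^9, 10^7, 10^5 and 10^3 cells/ml, and spotted onto agar with a metal replicator. Incubation was at 37 °C for H. polymorpha and 30 °C for S. cerevisiae.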

Saccharomyces cerevisiae [3] = assay: Antifungal activity against diploid Saccharomyces cerevisiae PV-3 by agar dilution method; procedure, shortened: as §2
Saccharomyces cerevisiae [4] = assay: Antifungal activity against haploid Saccharomyces cerevisiae 1169 by agar dilution method; procedure, shortened: as §1
Saccharomyces cerevisiae [5] = assay: Antifungal activity against haploid Saccharomyces cerevisiae 2180 by agar dilution method; procedure, shortened: as §1
Saccharomyces cerevisiae [6] = assay: Antifungal activity against diploid Saccharomyces cerevisiae 1a by agar dilution method; procedure, shortened: as §1
Saccharomyces cerevisiae [7] = assay: Antifungal activity against diploid Saccharomyces cerevisiae 29a by agar dilution method; procedure, shortened: as §1
Saccharomyces cerevisiae [8] = assay: Antifungal activity against haploid Saccharomyces cerevisiae Sigma 1278b by agar dilution method; procedure, shortened: as §1
Saccharomyces cerevisiae [9] = assay: Antifungal activity against haploid Saccharomyces cerevisiae FY4 by agar dilution method; procedure, shortened: as §1
Saccharomyces cerevisiae [10] = assay: Antifungal activity against haploid Saccharomyces cerevisiae 10560-6B by agar dilution method; procedure, shortened: as §1
Saccharomyces cerevisiae [11] = assay: Antifungal activity against haploid Saccharomyces cerevisiae YSH1170 by agar dilution method; procedure, shortened: as §1
Saccharomyces cerevisiae [12] = assay: Antifungal activity against haploid Saccharomyces cerevisiae YSH1171 by agar dilution method; procedure, shortened: as §1
Ogataea angusta [13] = assay: Antifungal activity against Hansenula polymorpha WT1 with ade1 ura3 genotype by agar dilution method
Procedure, shortened: (§3)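 H. polymorpha strains were tested by agar dilution on rich YPD agar at 37 °C. Compound stocks in 96% EtOH were mixed into the medium to give […]. Cells were suspended in water, serially diluted to 10^9, 10^7, 10^5 and 10^3 cells/ml, and applied to the agar with a metal replicator. MIC was read from growth.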

Ogataea angusta [14] = assay: Antifungal activity against Hansenula polymorpha WT2 with ade1 met6 genotype by agar dilution method; procedure, shortened: as §3
Ogataea angusta [15] = assay: Antifungal activity against Hansenula polymorpha CD1 with ade1 leu2 cds1 genotype by agar dilution method; procedure, shortened: as §3
Ogataea angusta [16] = assay: Antifungal activity against Hansenula polymorpha CD2 with ade1 leu2 cds2 genotype by agar dilution method; procedure, shortened: as §3
Ogataea angusta [17] = assay: Antifungal activity against Hansenula polymorpha CD3 with ade1 leu2 cds3 genotype by agar dilution method; procedure, shortened: as §3
Ogataea angusta [18] = assay: Antifungal activity against Hansenula polymorpha WA1 with ade1 leu2 gsh1 genotype by agar dilution method; procedure, shortened: as §2
Ogataea angusta [19] = assay: Antifungal activity against Hansenula polymorpha 2a with arg1 leu2 ura3 cys1 genotype by agar dilution method; procedure, shortened: as §3
Ogataea angusta [20] = assay: Antifungal activity against Hansenula polymorpha 2b with arg1 ade1 leu2 genotype by agar dilution method; procedure, shortened: as §3
Ogataea angusta [21] = assay: Antifungal activity against Hansenula polymorpha D22 with arg1/arg1 ade1/ADE1 leu2/leu2 URA3/ura3 CYS1/cys1 genotype by agar dilution method; procedure, shortened: as §3
Ogataea angusta [22] = assay: Antifungal activity against Hansenula polymorpha M2 with met2 genotype by agar dilution method; procedure, shortened: as §3
Ogataea angusta [23] = assay: Antifungal activity against Hansenula polymorpha MC1 with met2 cys1 genotype by agar dilution method; procedure, shortened: as §3
Ogataea angusta [24] = assay: Antifungal activity against Hansenula polymorpha AS1 with arg1 gsh2delta genotype by agar dilution method; procedure, shortened: as §3
Ogataea angusta [25] = assay: Antifungal activity against Hansenula polymorpha M4 with met4 genotype by agar dilution method; procedure, shortened: as §3
Ogataea angusta [26] = assay: Antifungal activity against Hansenula polymorpha AU05 with ade3 ura3 genotype by agar dilution method; procedure, shortened: as §3
Ogataea angusta [27] = assay: Antifungal activity against Hansenula polymorpha R3 with rgh3 genotype by agar dilution method; procedure, shortened: as §3
Ogataea angusta [28] = assay: Antifungal activity against Hansenula polymorpha CRD2 with leu2 CDR2 genotype by agar dilution method; procedure, shortened: as §3
Kluyveromyces lactis [29] = assay: Antifungal activity against Kluyveromyces lactis 2-18B with MATalpha metA1 ura3 leu2 genotype by agar dilution method; procedure, shortened: as §1
Kluyveromyces lactis [30] = assay: Antifungal activity against Kluyveromyces lactis 1-6A with MATalpha uraA lys arg genotype by agar dilution method; procedure, shortened: as §1
Kluyveromyces lactis [31] = assay: Antifungal activity against Kluyveromyces lactis 2-19B with MATalpha ura lys arg genotype by agar dilution method; procedure, shortened: as §1
Saccharomyces cerevisiae [32] = assay: Antifungal activity against haploid Saccharomyces cerevisiae D3C by agar dilution method; procedure, shortened: as §2
Ogataea angusta [33] = assay: Antifungal activity against Hansenula polymorpha CTA1 with leu2 cat1 genotype by agar dilution method; procedure, shortened: as §2

| SMILES | MIC (Saccharomyces cerevisiae [1]) [µg/mL] | MIC (Saccharomyces cerevisiae [4]) [µg/mL] | MIC (Saccharomyces cerevisiae [5]) [µg/mL] | MIC (Saccharomyces cerevisiae [6]) [µg/mL] | MIC (Saccharomyces cerevisiae [7]) [µg/mL] | MIC (Saccharomyces cerevisiae [8]) [µg/mL] | MIC (Saccharomyces cerevisiae [9]) [µg/mL] | MIC (Saccharomyces cerevisiae [10]) [µg/mL] | MIC (Saccharomyces cerevisiae [11]) [µg/mL] | MIC (Saccharomyces cerevisiae [12]) [µg/mL] | MIC (Ogataea angusta [13]) [µg/mL] | MIC (Ogataea angusta [14]) [µg/mL] | MIC (Ogataea angusta [15]) [µg/mL] | MIC (Ogataea angusta [16]) [µg/mL] | MIC (Ogataea angusta [17]) [µg/mL] | MIC (Ogataea angusta [19]) [µg/mL] | MIC (Ogataea angusta [20]) [µg/mL] | MIC (Ogataea angusta [21]) [µg/mL] | MIC (Ogataea angusta [22]) [µg/mL] | MIC (Ogataea angusta [23]) [µg/mL] | also measured |
| --- | --- | --- | --- | --- | --- | --- | --- | --- | --- | --- | --- | --- | --- | --- | --- | --- | --- | --- | --- | --- | --- |
| O=C(/C=C/c1ccc(O)cc1)c1ccc(Cl)cc1 | > 40 | > 40 | > 40 | 35 (≈ 135 µM) | > 40 | > 40 | > 40 | > 40 | > 40 | > 40 | > 40 | > 40 | > 40 | > 40 | > 40 | 35 (≈ 135 µM) | > 40 | > 40 | > 40 | 30 (≈ 116 µM) | MIC (Saccharomyces cerevisiae [2]): 35 µg/mL (≈ 135 µM); MIC (Saccharomyces cerevisiae [3]): 35 µg/mL (≈ 135 µM); MIC (Ogataea angusta [18]): 30 µg/mL (≈ 116 µM); MIC (Ogataea angusta [24]): 30 µg/mL (≈ 116 µM); MIC (Ogataea angusta [25]): > 40 µg/mL; MIC (Ogataea angusta [26]): > 40 µg/mL; MIC (Ogataea angusta [27]): 40 µg/mL (≈ 155 µM); MIC (Ogataea angusta [28]): 40 µg/mL (≈ 155 µM); MIC (Kluyveromyces lactis [29]): 35 µg/mL (≈ 135 µM); MIC (Kluyveromyces lactis [30]): > 40 µg/mL; MIC (Kluyveromyces lactis [31]): 35 µg/mL (≈ 135 µM) |
| O=C(/C=C/c1cccc(O)c1)c1ccc(Cl)cc1 | 20 (≈ 77.3 µM) | 20 (≈ 77.3 µM) | 16 (≈ 61.8 µM) | 20 (≈ 77.3 µM) | 25 (≈ 96.6 µM) | 15 (≈ 58 µM) | 18 (≈ 69.6 µM) | 15 (≈ 58 µM) | 15 (≈ 58 µM) | 18 (≈ 69.6 µM) | 25 (≈ 96.6 µM) | < 20 | < 20 | < 20 | < 20 | < 20 | 25 (≈ 96.6 µM) | < 20 | 25 (≈ 96.6 µM) | < 20 | MIC (Saccharomyces cerevisiae [2]): 18 µg/mL (≈ 69.6 µM); MIC (Saccharomyces cerevisiae [3]): 15 µg/mL (≈ 58 µM); MIC (Saccharomyces cerevisiae [32]): 20 µg/mL (≈ 77.3 µM); MIC (Ogataea angusta [24]): < 20 µg/mL; MIC (Ogataea angusta [25]): 25 µg/mL (≈ 96.6 µM); MIC (Ogataea angusta [26]): 25 µg/mL (≈ 96.6 µM); MIC (Ogataea angusta [33]): 25 µg/mL (≈ 96.6 µM); MIC (Ogataea angusta [27]): < 20 µg/mL; MIC (Ogataea angusta [28]): < 20 µg/mL; MIC (Kluyveromyces lactis [29]): < 20 µg/mL; MIC (Kluyveromyces lactis [30]): < 20 µg/mL; MIC (Kluyveromyces lactis [31]): < 20 µg/mL |
| COc1ccc(/C=C/C(=O)c2ccccc2)cc1O | > 40 | > 40 | > 40 | > 40 | > 40 | > 40 | > 40 | > 40 | 35 (≈ 138 µM) | > 40 | > 40 | > 40 | > 40 | > 40 | > 40 | 30 (≈ 118 µM) | > 40 | > 40 | > 40 | 30 (≈ 118 µM) | MIC (Ogataea angusta [18]): 30 µg/mL (≈ 118 µM); MIC (Ogataea angusta [24]): 30 µg/mL (≈ 118 µM); MIC (Ogataea angusta [25]): > 40 µg/mL; MIC (Ogataea angusta [26]): > 40 µg/mL; MIC (Ogataea angusta [27]): > 40 µg/mL; MIC (Ogataea angusta [28]): > 40 µg/mL; MIC (Kluyveromyces lactis [29]): 25 µg/mL (≈ 98.3 µM); MIC (Kluyveromyces lactis [30]): 25 µg/mL (≈ 98.3 µM); MIC (Kluyveromyces lactis [31]): 25 µg/mL (≈ 98.3 µM) |
| O=C(/C=C/c1cccc(O)c1)c1ccccc1 [3-HYDROXY CHALCONE] | 25 (≈ 111 µM) | 30 (≈ 134 µM) | 25 (≈ 111 µM) | 25 (≈ 111 µM) | 25 (≈ 111 µM) | 25 (≈ 111 µM) | 25 (≈ 111 µM) | 25 (≈ 111 µM) | 25 (≈ 111 µM) | 20 (≈ 89.2 µM) | 35 (≈ 156 µM) | 25 (≈ 111 µM) | 25 (≈ 111 µM) | 25 (≈ 111 µM) | 25 (≈ 111 µM) | 25 (≈ 111 µM) | 25 (≈ 111 µM) | 25 (≈ 111 µM) | 25 (≈ 111 µM) | 20 (≈ 89.2 µM) | MIC (Saccharomyces cerevisiae [2]): 25 µg/mL (≈ 111 µM); MIC (Saccharomyces cerevisiae [3]): 25 µg/mL (≈ 111 µM); MIC (Saccharomyces cerevisiae [32]): 25 µg/mL (≈ 111 µM); MIC (Ogataea angusta [18]): < 20 µg/mL; MIC (Ogataea angusta [24]): 20 µg/mL (≈ 89.2 µM); MIC (Ogataea angusta [25]): 30 µg/mL (≈ 134 µM); MIC (Ogataea angusta [26]): 35 µg/mL (≈ 156 µM); MIC (Ogataea angusta [33]): 35 µg/mL (≈ 156 µM); MIC (Ogataea angusta [27]): 20 µg/mL (≈ 89.2 µM); MIC (Ogataea angusta [28]): 20 µg/mL (≈ 89.2 µM); MIC (Kluyveromyces lactis [29]): < 20 µg/mL; MIC (Kluyveromyces lactis [30]): < 20 µg/mL; MIC (Kluyveromyces lactis [31]): < 20 µg/mL |
